Compounds with a hit are over-represented: about 1.6% of the library has one in this group of screens.
NR2E3 ag-1: inhibitors of NR2E3-RetCOR corepressor binding, primary screen, NR2E3 agonist project, biochemical, TR-FRET, GST-NR2E3, biotin-RetCOR. Photoreceptor-specific nuclear receptor (Homo sapiens), Q9Y5X4. 1536-well. inhibition of corepressor binding, % at 4.78 µM. 320,000 compounds, 0.12% hits. AID 2300, 2010;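 active = percent inhibition above the cutoff of mean plus 3 SD of all tested compounds, set per screening campaign, cut at about 20% in these data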
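Assay system: NR2E3–RetCOR corepressor complex. Quantity: 1.35 nM GST-NR2E3. Buffer or medium: pH 7.5 Tris-based buffer. Reagent: biotinylated RetCOR corepressor at 7 nM final. Schedule: 5 h at 4 °C. Detection: TR-FRET, emission read at 617 and 671 nm. Replicates: one well per compound, singlicate testing.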
NR2E3 ag-2: NR2E3 agonists in two-hybrid cells, primary screen, cell-based, luminescence, CHO-S, Gal4-NCOR/VP16-NR2E3 | Photoreceptor-specific nuclear receptor (Homo sapiens), Q9Y5X4 | 360,000 compounds, 0.35% hits | inhibition of corepressor binding, % at 3.98 µM | luciferase;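 active = inhibition above the mean of all tested compounds plus 3 SD, cut at about 70% in these data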;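 also: higher means lower luciferase signal from less NR2E3 corepressor binding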
PG9 binder: binders of HIV-1 gp120 antibody PG9, primary screen, biochemical, TR-FRET; HIV-1 gp120 / PG9 antibody interaction; TR-FRET gp120-PG9 antibody binding; inhibition, % at 6.7 µM; 360,000 compounds, 0.43% hits; in the data active = inhibition above about 8.5%
NR1D1 modulator: modulators of Rev-erb alpha DNA binding, primary screen, biochemical, FITC-DNA, fluorescence polarization, uHTS; Nuclear receptor subfamily 1 group D member 1 (Homo sapiens), P20393; Rev-erbα–FITC-DNA binding, 90 min; activity, % at 10 µM; 370,000 compounds, 0.79% hits;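 active = activity above about 14%, limit read from the data; passing the limit was not always enough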
PKA-R2B activ: activators of PKA-R2B holoenzyme, primary screen, biochemical, fluorescence polarization, Cy5-IP20, human; activation, % at 11.4 µM; PKA-R2B holoenzyme dissociation; R2B truncated from residue 108, S112A mutant; 0% DMSO only, 100% 113 µM cGMP; 340,000 compounds, 0.079% hits;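 active = activation above a cutoff set at the mean over all compounds plus 3 SD, cut at about 18% in these data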;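 also: higher means more holoenzyme dissociation and a rise in polarization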
PKA-R1A act: activators of PKA-R1A holoenzyme, primary screen, biochemical, fluorescence polarization, Cy5-IP20, bovine R1A, mouse PKAc. activation, % at 11.4 µM. PKA-R1A dissociation; scaled: DMSO 0%, 113 µM cGMP 100%. 340,000 compounds, 0.083% hits. cAMP-dependent protein kinase type I-alpha regulatory subunit (Bos taurus) + …;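 active = percent activation above the mean of all tested compounds plus 3 SD, cut at about 19% in these data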;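 also: higher means more PKAc released from R1A so a rise in polarization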
NR2E3 ag confirm: NR2E3 agonists, confirmation, biochemical, TR-FRET; activation (reported as inhibition), % at 3.98 µM; cell-free NR2E3 corepressor release, 5 h; AID 2379, 2010; shares compounds with NR2E3 ag-1; 360 compounds, 39% hits; in the data active = activation above about 20%
PPARg-NCOR2 ag: agonists of PPARg-NCOR2 corepressor interaction, counter-screen for NR2E3 agonist project, biochemical, TR-FRET; 360 compounds, 45% hits; shares compounds with NR2E3 ag-1; inhibition, % at 3.98 µM; TR-FRET PPARg-NCOR2 coregulator interaction; in the data active = inhibition above about 20%
Each line names hits and unclear results; the compound was inactive in the other large screens (follow-up assays come after a bar, where shown).

COC(=O)[C@]12C[C@H](CC(=O)NCC34CC5CC(CC(C5)C3)C4)C(=O)N(CCC3=CCCCC3)C1=C[C@H](C1CCCC1)O[C@@H]2C	none (no result: NR2E3 ag-1, NR2E3 ag-2, PG9 binder, PKA-R2B activ, PKA-R1A act)
CC1Cc2cc(/C(O)=C3/C(=O)C(=O)N(Cc4ccco4)C3c3cccs3)ccc2O1 (configuration not stated)	NR2E3 ag-1 22 | NR2E3 ag confirm inactive | PPARg-NCOR2 ag inactive
COC(=O)[C@]12C[C@H](CC(=O)NCCCN3CCCC3=O)C(=O)N(Cc3ccco3)C1=C[C@H](C(C)C)O[C@@H]2C1CC1	none (no result: NR2E3 ag-1, NR2E3 ag-2, PG9 binder, PKA-R2B activ, PKA-R1A act)
Cn1c(=O)c2cc(S(=O)(=O)N3CCN(c4ccc(F)cc4)CC3)ccc2n(C)c1=O	none (no result: NR2E3 ag-1, NR2E3 ag-2, PG9 binder, PKA-R2B activ, PKA-R1A act)
c1coc(-c2nc(-c3ccco3)c(-c3ccco3)nc2-c2ccco2)c1	NR2E3 ag-1 42 | NR2E3 ag confirm inactive | PPARg-NCOR2 ag inactive
Cc1ccc(C2C(C(N)=S)=C(N)OC3=C2C(=O)CC(C)(C)C3)cc1 (configuration not stated)	NR2E3 ag-1 26 | NR2E3 ag confirm inactive | PPARg-NCOR2 ag 65
CCCCC1=CC2=C(c3ccco3)C(=O)C(C)(OC(=O)c3ccc(OC)cc3)C(=O)C2=CN1c1ccc(OC)cc1 (configuration not stated)	NR2E3 ag-1 34, PG9 binder 11 | NR2E3 ag confirm inactive | PPARg-NCOR2 ag inactive
CCCCC1=CC2=C(c3ccco3)C(=O)C(C)(OC(=O)c3ccc(OC)cc3)C(=O)C2=CN1C1CCCC1 (configuration not stated)	NR2E3 ag-1 47 (no result: NR2E3 ag-2, PG9 binder, NR1D1 modulator, PKA-R2B activ, PKA-R1A act) | NR2E3 ag confirm inactive | PPARg-NCOR2 ag inactive
Cc1cc(NC(=O)CSc2nc(-c3ccccc3)nc3c2c(=O)n(C)c(=O)n3C)no1	none
CC(C)(CO)[C@@H](O)C(=O)NCCCC(=O)O	none (no result: NR2E3 ag-1, NR2E3 ag-2, PG9 binder, PKA-R2B activ, PKA-R1A act)
CCOC(=O)c1c(NC(=O)CSc2nnc(Cc3ccccc3)o2)sc(C(C)=O)c1C	NR2E3 ag-1 32 | NR2E3 ag confirm inactive | PPARg-NCOR2 ag inactive
C=CCN1[C@@H](Cc2ccccc2)COc2cccc(F)c2S1(=O)=O	none (no result: NR2E3 ag-1, NR2E3 ag-2, PG9 binder, PKA-R2B activ, PKA-R1A act)
Cc1ccc(C(=O)C2=C(O)C(=O)N(Cc3ccco3)C2c2cccc(Br)c2)o1 (configuration not stated)	NR2E3 ag-1 31 | NR2E3 ag confirm inactive | PPARg-NCOR2 ag inactive
Cc1ccc(S(=O)(=O)Nc2ccc(NC(=O)Nc3cccc(C(F)(F)F)c3)cc2)cc1	none
CCOCCCNC(=O)c1cc(-c2cccnc2)nc2ccc(S(=O)(=O)N3CCC(C)CC3)cc12	none (no result: PG9 binder, NR1D1 modulator)
CCCCCC(=O)O[C@]1(C(C)=O)CCC2C3CCC4=CC(=O)CC[C@]4(C)C3CC[C@@]21C (some centres not stated)	none (no result: NR2E3 ag-1, NR2E3 ag-2, PG9 binder, PKA-R2B activ, PKA-R1A act)
CC(=O)NC(CCS(C)(=O)=O)C(=O)Nc1ccc(Cl)c(Cl)c1 (configuration not stated)	NR2E3 ag-1 20 | NR2E3 ag confirm inactive | PPARg-NCOR2 ag inactive
O=C1C=C(O)C(n2cncn2)C(c2ccc3c(c2)OCO3)C1 (configuration not stated)	NR2E3 ag-1 24 | NR2E3 ag confirm inactive | PPARg-NCOR2 ag inactive
COc1cc2oc(=O)c(Br)c(C)c2c(OC)c1OC	NR2E3 ag-1 20 | NR2E3 ag confirm inactive | PPARg-NCOR2 ag inactive
COc1cccc2cc(C(=O)C3=C(O)C(=O)N(Cc4ccco4)C3c3cccnc3)oc12 (configuration not stated)	NR2E3 ag-1 28 (no result: PG9 binder, NR1D1 modulator) | NR2E3 ag confirm 20 | PPARg-NCOR2 ag 24
O=C(Nc1nc2ncccn2c1-c1ccccc1)c1ccc(F)cc1	none (no result: NR2E3 ag-1, NR2E3 ag-2, PG9 binder, PKA-R2B activ, PKA-R1A act)
COc1ccc(OCc2nn3c(-c4ccccc4)nnc3s2)cc1	none (no result: NR2E3 ag-1, NR2E3 ag-2, PG9 binder, PKA-R2B activ, PKA-R1A act)
Cc1ccc(C(=O)C2=C(O)C(=O)N(Cc3ccco3)C2c2ccc(N(C)C)cc2)o1 (configuration not stated)	none
CCC[C@H]1[C@@H](N(C)CC2CCCCC2)CC[C@@]23CCCN2C(=O)CCC[C@@H]13	none (no result: NR2E3 ag-1, NR2E3 ag-2, PG9 binder, PKA-R2B activ, PKA-R1A act)
O=C(O)CCCC[C@@H]1SC[C@@H]2NC(=O)N[C@@H]21	NR2E3 ag-1 93 | NR2E3 ag confirm 94 | PPARg-NCOR2 ag 94
COc1cc(C(C)=O)ccc1Oc1ncnc2c1cnn2-c1cccc(Cl)c1	none
Cc1ccc(-n2c(SC/C=C/c3ccccc3)nnc2-c2ccco2)cc1	none (no result: NR2E3 ag-1, NR2E3 ag-2, PG9 binder, PKA-R2B activ, PKA-R1A act)
COC(=O)c1c(NC(=O)C2CCCCC2C(=O)O)sc2c1CCCCC2 (configuration not stated)	none
Cc1ccc(C(=O)C2=C(O)C(=O)N(Cc3cccnc3)C2c2ccc(Cl)c(Cl)c2)o1 (configuration not stated)	NR2E3 ag-1 32 (no result: PG9 binder, NR1D1 modulator) | NR2E3 ag confirm 23 | PPARg-NCOR2 ag 20
Cc1ccc(C(=O)C2=C(O)C(=O)N(Cc3ccco3)C2c2cccc(Cl)c2)o1 (configuration not stated)	NR2E3 ag-1 31 | NR2E3 ag confirm inactive | PPARg-NCOR2 ag inactive
Cc1c(Br)c(=O)oc2c(C)c(O)ccc12	NR2E3 ag-1 21 | NR2E3 ag confirm inactive | PPARg-NCOR2 ag inactive
Cc1nc(SCC(=O)NCc2ccco2)c2oc3ccccc3c2n1	none
COCCNC(=O)c1cc(-c2ccccn2)nc2ccc(S(=O)(=O)N3CCC(C)CC3)cc12	NR2E3 ag-1 20 | NR2E3 ag confirm inactive | PPARg-NCOR2 ag inactive
